Calls of active or inactive are those of the source. The calls are words filed in the database; no cut-off is given here.
Assays:
[1] = Metabolic stability in rat liver microsomes assessed as compound remaining after 1 hr; type: ADME, Microsome; settings: read-out: Stability
Summary of the method: (§1)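 Liver microsomes (human, rat or rabbit) incubated with compound (5) in pH 7.4 phosphate buffer with an NADPH-regenerating system (2.5 mM MgCl2, 2.5 mM glucose-6-phosphate, 1 mM NADP, 1 U/ml G6P dehydrogenase) at 37 °C for 1 h. Human microsomes at 1.25 mg/ml. Read-out was % parent remaining; metabolites analysed by LC/MS.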

[2] = Metabolic stability in rabbit liver microsomes assessed as compound remaining after 1 hr; type: ADME, Oryctolagus cuniculus, Microsome; settings: read-out: Stability; summary of the method: as §1
[3] = Metabolic stability in human liver microsomes assessed as compound remaining after 1 hr; type: ADME, Microsome; settings: read-out: Stability; summary of the method: as §1
[4] = tested on: Oryctolagus cuniculus; test: Inhibition of erectile dysfunction in New Zealand white rabbit assessed as induction of SNP-potentiated penile erection at 0.3 mg/kg, po after 2 hrs; type: functional, organism-based; parameters: dose 0.3 mg/kg
Summary of the method: (§2)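 Conscious New Zealand white rabbits, 3–4 kg, n = 4. Compound given orally, dissolved in distilled water. SNP (0.1 mg/kg in saline) injected 2 h later. Penile length (covered plus mucosa area) measured in cm with sliding calipers over a total of 2 h after dosing.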

[5] = tested on: Oryctolagus cuniculus; test: Inhibition of erectile dysfunction in New Zealand white rabbit assessed as induction of SNP-potentiated penile erection at 3 mg/kg, po after 2 hrs; type: functional, organism-based; parameters: dose 3 mg/kg; summary of the method: as §2
[6] = molecular target: T1, Rod cGMP-specific 3',5'-cyclic phosphodiesterase subunit alpha (Bos taurus, UniProt P11541); test: Inhibition of bovine retina PDE6
T1 sequence (P11541 whole entry): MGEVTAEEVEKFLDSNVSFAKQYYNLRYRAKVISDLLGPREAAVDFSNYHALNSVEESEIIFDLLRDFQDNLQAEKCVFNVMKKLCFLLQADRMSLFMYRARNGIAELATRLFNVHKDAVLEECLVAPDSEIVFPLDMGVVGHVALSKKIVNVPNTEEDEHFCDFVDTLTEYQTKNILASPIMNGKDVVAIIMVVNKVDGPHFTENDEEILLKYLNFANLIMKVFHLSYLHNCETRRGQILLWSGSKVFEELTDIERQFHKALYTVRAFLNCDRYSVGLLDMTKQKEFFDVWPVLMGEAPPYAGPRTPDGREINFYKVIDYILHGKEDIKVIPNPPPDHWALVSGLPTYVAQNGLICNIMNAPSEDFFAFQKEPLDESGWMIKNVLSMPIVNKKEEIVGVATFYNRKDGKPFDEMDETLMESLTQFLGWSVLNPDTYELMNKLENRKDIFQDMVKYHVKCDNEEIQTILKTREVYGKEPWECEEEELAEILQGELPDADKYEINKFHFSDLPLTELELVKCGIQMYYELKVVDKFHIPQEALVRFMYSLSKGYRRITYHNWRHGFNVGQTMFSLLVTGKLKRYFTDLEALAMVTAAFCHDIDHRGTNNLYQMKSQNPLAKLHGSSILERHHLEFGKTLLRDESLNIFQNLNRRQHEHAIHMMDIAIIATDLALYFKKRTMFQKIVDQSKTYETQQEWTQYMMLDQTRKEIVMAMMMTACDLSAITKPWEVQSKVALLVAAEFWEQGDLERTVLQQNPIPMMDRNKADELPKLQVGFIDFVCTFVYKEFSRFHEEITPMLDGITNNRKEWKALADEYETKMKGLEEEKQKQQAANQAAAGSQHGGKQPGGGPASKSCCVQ

[7] = molecular target: cGMP-specific 3',5'-cyclic phosphodiesterase (Bos taurus, UniProt Q28156); test: Inhibition of bovine platelet PDE5
[8] = tested on: Liver microsomes; test: Metabolic stability in human liver microsomes; type: ADME, Microsome; summary of the method: as §1
[9] = Permeability across human Caco-2 cells; type: ADME, cell-based; settings: read-out: permeability
[10] = molecular target: Dual 3',5'-cyclic-AMP and -GMP phosphodiesterase 11A (Homo sapiens, UniProt Q9HCR9); test: Inhibition of human recombinant PDE11
Dual 3',5'-cyclic-AMP and -GMP phosphodiesterase 11A, sequence (Q9HCR9 whole entry): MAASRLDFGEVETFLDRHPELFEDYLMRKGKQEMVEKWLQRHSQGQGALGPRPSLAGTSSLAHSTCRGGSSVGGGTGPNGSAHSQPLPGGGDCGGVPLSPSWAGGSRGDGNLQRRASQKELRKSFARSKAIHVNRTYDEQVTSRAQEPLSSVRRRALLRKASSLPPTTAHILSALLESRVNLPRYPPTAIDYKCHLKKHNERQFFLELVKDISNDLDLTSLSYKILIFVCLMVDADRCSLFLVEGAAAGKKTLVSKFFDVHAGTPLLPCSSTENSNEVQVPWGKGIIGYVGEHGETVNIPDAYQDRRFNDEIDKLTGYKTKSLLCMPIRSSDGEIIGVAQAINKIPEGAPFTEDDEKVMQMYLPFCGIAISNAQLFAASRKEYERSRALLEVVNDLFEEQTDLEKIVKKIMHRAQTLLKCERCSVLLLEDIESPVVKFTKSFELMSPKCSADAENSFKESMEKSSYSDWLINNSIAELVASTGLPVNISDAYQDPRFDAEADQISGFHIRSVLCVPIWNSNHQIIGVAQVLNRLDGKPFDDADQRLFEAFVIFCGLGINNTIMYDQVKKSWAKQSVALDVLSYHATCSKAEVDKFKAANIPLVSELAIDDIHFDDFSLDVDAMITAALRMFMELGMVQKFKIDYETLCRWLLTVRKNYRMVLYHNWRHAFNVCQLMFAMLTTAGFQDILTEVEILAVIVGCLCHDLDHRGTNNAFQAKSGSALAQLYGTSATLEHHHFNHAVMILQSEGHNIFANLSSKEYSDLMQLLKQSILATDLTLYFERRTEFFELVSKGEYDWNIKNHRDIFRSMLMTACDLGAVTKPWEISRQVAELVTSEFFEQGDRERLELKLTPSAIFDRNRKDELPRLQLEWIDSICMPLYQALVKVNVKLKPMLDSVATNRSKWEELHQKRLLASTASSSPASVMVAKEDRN

[11] = molecular target: hERG (KCNH2) (Homo sapiens, UniProt Q12809); test: Inhibition of human ERG at 10 uM
hERG (KCNH2), sequence (Q12809 whole entry): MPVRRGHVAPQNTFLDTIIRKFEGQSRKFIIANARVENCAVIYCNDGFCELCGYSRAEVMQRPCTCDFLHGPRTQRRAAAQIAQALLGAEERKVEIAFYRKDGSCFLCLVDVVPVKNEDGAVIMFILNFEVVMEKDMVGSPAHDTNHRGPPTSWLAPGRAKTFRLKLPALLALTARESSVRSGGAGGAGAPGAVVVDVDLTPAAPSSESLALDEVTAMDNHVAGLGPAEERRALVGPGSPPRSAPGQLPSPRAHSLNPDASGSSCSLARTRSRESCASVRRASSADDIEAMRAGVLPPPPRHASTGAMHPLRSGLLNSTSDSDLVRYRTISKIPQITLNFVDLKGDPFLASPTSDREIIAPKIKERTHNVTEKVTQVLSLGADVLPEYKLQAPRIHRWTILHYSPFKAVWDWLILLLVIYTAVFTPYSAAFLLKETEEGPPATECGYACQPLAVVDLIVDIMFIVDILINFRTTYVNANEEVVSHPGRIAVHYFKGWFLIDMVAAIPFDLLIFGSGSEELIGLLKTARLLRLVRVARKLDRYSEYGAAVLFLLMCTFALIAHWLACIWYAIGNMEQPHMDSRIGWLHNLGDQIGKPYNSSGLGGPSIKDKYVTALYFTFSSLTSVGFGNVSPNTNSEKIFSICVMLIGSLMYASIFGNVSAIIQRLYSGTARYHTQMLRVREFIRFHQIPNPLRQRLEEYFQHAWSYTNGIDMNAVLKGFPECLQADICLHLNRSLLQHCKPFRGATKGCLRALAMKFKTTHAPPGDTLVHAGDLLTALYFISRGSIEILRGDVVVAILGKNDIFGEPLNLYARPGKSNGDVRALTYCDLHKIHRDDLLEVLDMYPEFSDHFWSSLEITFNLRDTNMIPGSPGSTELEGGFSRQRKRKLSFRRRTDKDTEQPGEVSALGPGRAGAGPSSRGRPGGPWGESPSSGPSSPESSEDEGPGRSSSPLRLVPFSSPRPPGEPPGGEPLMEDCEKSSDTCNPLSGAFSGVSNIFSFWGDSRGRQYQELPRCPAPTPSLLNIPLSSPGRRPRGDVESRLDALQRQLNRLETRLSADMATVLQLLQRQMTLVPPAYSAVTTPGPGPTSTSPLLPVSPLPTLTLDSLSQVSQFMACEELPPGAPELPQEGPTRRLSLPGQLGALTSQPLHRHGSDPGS

[12] = Cytotoxicity against mouse L5178Y cells; type: cell-based
[13] = Inhibition of bovine heart PDE1; parameters: species or system Bos taurus
Summary of the method: (§3)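 Enzyme sources: PDE1 from bovine heart, PDE2 from bovine heart, PDE3 from bovine platelet, PDE4 human recombinant, PDE6 from bovine retina, PDE11 human recombinant. IC50 values are the mean of more than 2 determinations.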

[14] = Inhibition of bovine heart PDE2; parameters: species or system Bos taurus; summary of the method: as §3
[15] = Aqueous solubility of the compound; type: physicochemical; settings: aqueous medium
[16] = Inhibition of bovine platelet PDE3; parameters: species or system Bos taurus; summary of the method: as §3
[17] = molecular target: Phosphodiesterase 4 (Homo sapiens, UniProt P27815+Q08499+Q07343+Q08493); test: Inhibition of human recombinant PDE4; type: protein assay; summary of the method: as §3
[18] = Cmax in rat at 10 mg/kg, po; type: ADME, organism-based; parameters: dose 10 mg/kg, route oral; settings: in vivo
Summary of the method: (§4)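 Oral dosing at 10 mg/kg in 0.5% Tween 80, given as the HCl salt, with n = 4 animals per species. Plasma PK parameters were determined: Tmax, Cmax, half-life and AUClast.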

[19] = Half life in rat at 10 mg/kg, po; type: ADME, organism-based; parameters: dose 10 mg/kg, route oral; settings: in vivo; summary of the method: as §4
[20] = Cmax in rabbit at 10 mg/kg, po; type: ADME, organism-based, Oryctolagus cuniculus; parameters: dose 10 mg/kg, route oral; settings: in vivo; summary of the method: as §4
[21] = AUClast in rat at 10 mg/kg, po; type: ADME, organism-based; parameters: time 0 - last, dose 10 mg/kg, route oral; settings: plasma; summary of the method: as §4
[22] = Half life in rabbit at 10 mg/kg, po; type: ADME, organism-based, Oryctolagus cuniculus; parameters: dose 10 mg/kg, route oral; settings: in vivo; summary of the method: as §4
[23] = Tmax in rat at 10 mg/kg, po; type: ADME, organism-based; parameters: dose 10 mg/kg, route oral; settings: in vivo; summary of the method: as §4
[24] = AUClast in rabbit at 10 mg/kg, po; type: ADME, organism-based, Oryctolagus cuniculus; parameters: time 0 - last, dose 10 mg/kg, route oral; settings: plasma; summary of the method: as §4
[25] = Tmax in rabbit at 10 mg/kg, po; type: ADME, organism-based, Oryctolagus cuniculus; parameters: dose 10 mg/kg, route oral; settings: in vivo; summary of the method: as §4

Work on CCC(=O)Nc1cc2c(NCc3ccc(OC)c(Cl)c3)ncnc2c(CCO)c1OC yielded a remaining at 1 h [1] of 96%, a remaining at 1 h [2] of 85% and a remaining at 1 h [3] of 3%.
For COC(=O)N(C)c1cc2c(NCc3ccc(OC)c(Cl)c3)ncnc2c(CCO)c1OC [listing 1 of 2 here], the inhibition [4] was “Active”.
With CN1CC(=O)N2[C@H](c3ccc4c(c3)OCO4)c3[nH]c4ccccc4c3C[C@@H]2C1=O the inhibition [5] was “Active” and the IC50 [6] was 3 µM.
With COc1ccc(CNc2ncnc3c(CCO)c(OC)c(N(C)C(=O)C(C)C)cc23)cc1Cl the IC50 [7] was 0.003 µM, the IC50 [6] was 1.1 µM and the remaining at 1 h [3] was 4.8%.
With COc1ccc(CNc2ncnc3c(CCO)c(OC)c(NS(=O)(=O)N(C)C)cc23)cc1Cl the Stability [8] was “Unstable”, the IC50 [7] was 0.012 µM and the IC50 [6] was 7.95 µM.
In the case of CCC(=O)N(C)c1cc2c(NCc3ccc(OC)c(Cl)c3)ncnc2c(CCO)c1OC, the inhibition [5] is reported as “Active”, the Papp [9] is reported as 170 nm/s and the remaining at 1 h [1] is reported as over 90%. For the same molecule, the IC50 [7] was 0.001 µM, the IC50 [6] was 0.32 µM and the remaining at 1 h [2] was over 90%. It also gave an IC50 [10] of 5.2 µM and a remaining at 1 h [3] of 16%.
Molecule COC(=O)N(C)c1cc2c(NCc3ccc(OC)c(Cl)c3)ncnc2c(CCO)c1OC [listing 2 of 2 here] has an inhibition at 10 µM [11] of under 20%, a Papp [9] of 350 nm/s and an IC50 [7] of 0.0006 µM. It also gave an IC50 [6] of 0.14 µM, a CC50 [12] of 85 µM and an IC50 [13] of 12 µM. The IC50 [14] was 32 µM, the solubility [15] was over 2 mg/mL and the IC50 [16] was 43 µM. The IC50 [10] was 12 µM, the IC50 [17] was 84 µM and the remaining at 1 h [3] was 85%.
Molecule CCC(=O)N(CC)c1cc2c(NCc3ccc(OC)c(Cl)c3)ncnc2c(CCO)c1OC has an IC50 [7] of 0.001 µM and a remaining at 1 h [3] of 5.5%.
For COC(=O)N(C)c1cc2c(NCc3ccc(OC)c(Cl)c3)ncnc2c(CCO)c1OC.Cl, the Cmax [18] was 0.42 µg/mL, the half-life [19] was 2.25 h and the Cmax [20] was 0.87 µg/mL. The AUC(0-t) [21] was 0.54 µg·h/mL, the half-life [22] was 4.2 h and the Tmax [23] was 0.2 h. For the same molecule, the AUC(0-t) [24] was 2.76 µg·h/mL and the Tmax [25] was 2.4 h.
In the case of COC(=O)Nc1cc2c(NCc3ccc(OC)c(Cl)c3)ncnc2c(CCO)c1OC, the IC50 [7] is reported as 0.003 µM, the IC50 [6] is reported as 0.71 µM and the IC50 [10] is reported as 5.7 µM. The remaining at 1 h [3] was 72%.
With COc1ccc(CNc2ncnc3c(CCO)c(OC)c(NS(C)(=O)=O)cc23)cc1Cl the Stability [8] was “Unstable” and the IC50 [7] was 0.011 µM.
In the case of CCOC(=O)Nc1cc2c(NCc3ccc(OC)c(Cl)c3)ncnc2c(CCO)c1OC, the IC50 [7] is reported as 0.017 µM, the IC50 [6] is reported as 0.6 µM and the IC50 [10] is reported as 5 µM.
In the case of COc1ccc(CNc2ncnc3c(CCO)c(OC)c(N(C)C(=O)C4CC4)cc23)cc1Cl, the IC50 [7] is reported as 0.001 µM, the IC50 [6] is reported as 0.34 µM and the remaining at 1 h [3] is reported as 25%.

From ChEMBL document CHEMBL1153113, “Discovery of potent, selective, and orally bioavailable PDE5 inhibitor: Methyl-4-(3-chloro-4-methoxybenzylamino)-8-(2-hydroxyethyl)-7-methoxyquinazolin-6-ylmethylcarbamate (CKD 533)” (Bioorg Med Chem Lett, 2010)
